High-throughput results as filed in PubChem.
NF-kB neuron act = NF-kB expression increase, human neuronal cells; NF-kB reporter expression; stronger effect = higher value; fold change at 12.5 µM; AID 1239; actives 1.6% (n = 190,000); in the data active = fold change above about 3.3
FLuc act counter = affects firefly luciferase, flagging false hits in luciferase stimulation screens | P08659 | ATPlite luciferase biochemical, luminescence, 10 min; 0 = ATP-free wells, 1 = DMSO control | activation factor at 10 µM | 200,000 tested, under 10 active;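 active = luciferase activation factor, scaled between plate controls, of at least 2 with compound at 10 µM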
Target sequence (P08659 whole entry, looked up): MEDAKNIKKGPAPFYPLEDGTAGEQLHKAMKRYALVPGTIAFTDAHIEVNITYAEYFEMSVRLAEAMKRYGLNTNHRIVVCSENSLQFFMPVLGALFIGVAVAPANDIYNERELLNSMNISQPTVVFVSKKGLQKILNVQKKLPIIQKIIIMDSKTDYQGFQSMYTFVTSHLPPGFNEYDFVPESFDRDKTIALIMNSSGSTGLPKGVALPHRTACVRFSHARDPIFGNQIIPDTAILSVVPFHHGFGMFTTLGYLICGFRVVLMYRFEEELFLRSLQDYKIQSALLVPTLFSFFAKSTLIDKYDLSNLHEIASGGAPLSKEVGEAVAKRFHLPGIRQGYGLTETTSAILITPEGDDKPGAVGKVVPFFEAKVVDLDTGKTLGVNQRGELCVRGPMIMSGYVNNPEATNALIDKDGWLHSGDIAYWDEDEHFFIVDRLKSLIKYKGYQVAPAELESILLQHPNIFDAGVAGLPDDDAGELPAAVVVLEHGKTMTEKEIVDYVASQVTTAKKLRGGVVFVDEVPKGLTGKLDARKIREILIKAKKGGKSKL
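Material: Luciferase/luciferin reagent mix | Doses: Test compounds dosed from 2 mM stocks in 100% DMSO | Timing: 10 min incubation after luciferase reagent addition, room temperature | Measured by: Luminescence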
FLuc inh counter = Photinus pyralis luciferase inhibition counter-screen | ATPLite firefly luciferase biochemical luminescence, 10 min | inhibition, % at 10 µM | actives 1.5% (n = 200,000);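 active = inhibition above about 50% when tested at 10 µM, limit read from the data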
STAT1 activator = increases IFN-gamma driven STAT1 reporter signal; activation (% of control), % at 5.5 µM; actives 2.6% (n = 200,000); NIH 3T3 STAT1-luciferase reporter, luminescence; 100% = IFN-gamma alone, no compound;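 active = activation above the screen-wide mean activation plus 3 SD, cut at about 130% in these data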;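 note: raw ratio to IFN-gamma control signal so 100% means no change and 0% no light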
Pf gamet viab = P. falciparum stage V gametocyte viability inhibition. inhibition, % at 10.9 µM. actives 0.065% (n = 150,000). P. falciparum stage V gametocytes, ATP luminescence, 24 h;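 active = inhibition above the mean plus 3 SD of compounds within the control limits, set per campaign, cut at about 38% in these data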;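 note: 0% = DMSO wells and 100% = medium only without gametocytes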
APP 5'UTR act = APP 5'UTR luciferase reporter activation. SH-SY5Y APP 5'UTR luciferase reporter, luminescence; zero percent = DMSO vehicle wells. actives 1% (n = 190,000). activation, % at 2 µM;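 active = activation above a set limit, based on mean plus 3 SD of controls, cut at about 140% in these data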
STAT1 act conf = confirmation of STAT1 signaling activators; shares compounds with STAT1 activator; NIH 3T3 STAT1-luciferase reporter, IFN-gamma potentiation, luminescence; 100% = IFN-gamma EC80 alone, no compound; activation (% of control), % at 5.7 µM; actives 97% (n = 1,200); AID 1262;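 active = activation above a set limit carried over from the earlier primary STAT1 screen, cut at about 140% in these data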;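 note: simple ratio to median IFN-gamma plus DMSO wells so 0% means no light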
NFkB act = counter-screen for STAT1 activators: NF-kappaB activation; shares compounds with STAT1 activator; HEK293T NF-kB luciferase reporter, TNF-alpha stimulated, luminescence; 100% = TNF-alpha with vehicle only; activation (% of control), % at 5.7 µM; actives 43% (n = 1,200); AID 1306;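 active = activation above the mean of solvent-only control wells plus 3 SD, set per campaign, cut at about 130% in these data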;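 note: TNF-alpha given at a submaximal dose yielding about 80% of full reporter signal; values are well signal over median control so 100% means no change and 0% no light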
STAT3 act 2 = activates human STAT3, counter-screen to STAT1 activators; activation (% of control), % at 5.7 µM; AID 1316; actives 46% (n = 1,200); shares compounds with STAT1 activator; U3A cells STAT3-luciferase reporter, IL-6, luminescence; cells lack STAT1; 100 = IL-6 alone, no compound effect;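 active = activation above the solvent-only control well mean plus 3 SD, set per plate batch, cut at about 110% in these data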;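 note: 0% = no luminescence and 100% = median IL-6 plus DMSO wells; higher means more STAT3 reporter activation so hits are non-selective activators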
* hit, by the source's call; . = not tested or not shown. Sampled rows, rich in hits. Any-hit rate of the full collection: about 3.5%.

SMILES	NF-kB neuron act	FLuc act counter	FLuc inh counter	STAT1 activator	Pf gamet viab	APP 5'UTR act	STAT1 act conf	NFkB act	STAT3 act 2
Cc1oc(-c2ccc(-c3ccccc3)cc2)nc1CN1CCN(CC(=O)N(C)C)CC1	2.05	0.6	38.9	154.9*	.	90.1	191.2*	129.7	128.2*
COc1ccc2oc(=Nc3ccccc3)c(-c3nc4ccccc4[nH]3)cc2c1	4.18*	0.4	61.4*	161.2*	5.1	137.7*	164.4*	124.5	137.9*
Cc1ccc(OCc2nc(-c3ccccc3)no2)c(C)c1	5.15*	0.8	16.3	163.2*	.	120.2	185.1*	129.2	110.5
O=C(NCCc1ccccc1)c1ccc(Cl)nc1	3	0.8	19.3	156.4*	.	73.4	162.8*	117.9	121.2*
CCc1ccc(NC(=O)c2noc3c2CCCCC3)cc1	4.48*	0.9	9.9	164.5*	6.9	201.5*	218.9*	144.0*	111.8*
CS(=O)(=O)N1CCN(c2ccc(NC(=O)c3ccc([N+](=O)[O-])o3)cc2)CC1	2.21	1	3.1	159.9*	9.1	-65.6	98.2	111.5	89.0
CCCSc1nn2c(=O)c3ccccc3nc2s1	3.02	0.6	44.2	126.7	.	82.0	.	.	.
Nc1nn(-c2ccccc2)c(N)c1N=Nc1ccc2c(c1)OCO2	7.51*	0.5	50.8*	178.4*	13.6	91.8	253.3*	135.2*	111.9*
O=C(/C=C/c1ccccc1)NCCc1nc2ccccc2[nH]1	.	.	.	.	13.8	.	.	.	.
O=C1C2C3C=CC(C3)C2C(=O)N1c1ccncc1 (stereo unspecified)	1.05	1.1	-8.7	98.9	.	-2.5	.	.	.
Cc1ccc(NC(=O)c2cncc(Br)c2)c(O)c1	1.9	0.9	10.7	113.5	.	26.2	.	.	.
Cc1cccc(N(O)C(=O)Nc2cccc(Cl)c2)c1	.	.	.	.	7.5	.	.	.	.
CCOC(=O)CSc1nc2cc3c(cc2cc1C#N)OCCO3	1.22	1.1	-5.2	174.2*	-6.0	181.1*	292.6*	142.7*	122.6*
Nc1ccc2oc3ccccc3c2c1	1.46	0.9	6.7	106.5	1.8	14.3	.	.	.
C=CCn1c(SCC(=O)Nc2c(C)cccc2C)nnc1-c1cnccn1	1.09	1.1	-6.0	95.9	-32.5	4.2	.	.	.
COc1ccc(/C=N/NC(=O)c2ccccc2NC(=O)c2ccco2)c(OC)c1	.	.	.	.	2.3	.	.	.	.
CCn1ccnc1CN(C)Cc1cn(-c2cc(C)ccc2C)nc1-c1ccccc1	.	1	-1.3	96.1	-2.9	19.1	.	.	.
O=C(NC(=S)Nc1ncccn1)c1ccc(Cl)cc1Cl	2.22	0.4	64.2*	174.0*	19.4	36.3	218.3*	130.5	109.5
Cc1cc(/C=C2/NC(=O)N(c3ccccc3)C2=O)c(C)n1-c1cccnc1	1.22	0.6	44.8	151.0*	.	86.4	192.0*	131.5	118.9*
Cc1ccnc(NC(=O)c2sc3ccccc3c2Cl)c1	3.57*	0.1	92.4*	164.8*	-23.9	148.0*	130.3*	59.4	50.4
O=C(Nc1ccc2c(c1)nc1n2CCOC1)c1ccco1	1.72	0.5	48.1	121.3	6.3	47.0	.	.	.
COc1ccccc1-c1nc(-c2ccc(C)nc2OC)no1	2.45	0.7	25.8	156.8*	-8.2	46.4	165.0*	126.4	102.7
O=C(CC1Nc2ccccc2NC1=O)c1ccccc1 (stereo unspecified)	2.52	0.5	54.3*	156.2*	.	33.1	206.2*	129.7	165.2*
CCn1cc(-c2cc(C(=O)O)c3ccccc3n2)c(C)n1	1.34	0.7	30.7	96.8	.	-22.8	.	.	.
CCOC(=O)c1cnc(SC)nc1Sc1cc(Cl)ccc1Cl	1.03	1	2.0	89.1	-0.6	8.2	.	.	.
SMILES	NF-kB neuron act	FLuc act counter	FLuc inh counter	STAT1 activator	Pf gamet viab	APP 5'UTR act	STAT1 act conf	NFkB act	STAT3 act 2
O/N=C/c1ccc(OCc2ccccc2)c(Br)c1	6.71*	0.8	22.0	162.3*	.	131.3	188.2*	131.6	123.2*
COc1ccc(NC(=O)c2nc3ccccc3s2)cc1	7.53*	0.4	60.9*	160.7*	-0.1	207.9*	231.7*	96.2	99.3
CCOC(=O)C1=C(CC)Nc2ccccc2N=C1NC(=O)c1cc(S(=O)(=O)N(C)C)ccc1Cl	0.66	1	-4.5	100.9	.	-5.2	.	.	.
O=C(Nc1cccc(C(F)(F)F)c1)C1CCCN(c2ncccn2)C1 (stereo unspecified)	1.34	1.1	-6.9	93.9	7.0	-0.8	.	.	.
Clc1ccc(Oc2nc3c(Cl)cccc3s2)cc1Cl	.	.	.	.	-13.6	.	.	.	.
O=C(CNC(=O)c1ccccc1)c1ccccc1	.	.	.	.	10.2	.	.	.	.
COc1cccc(-c2cc(=O)c3cc(NC(C)=O)ccc3[nH]2)c1	1	0.9	6.8	100.7	-28.8	1.0	.	.	.
O=C(/C=C/c1cccc(F)c1)Nc1nccs1	3.59*	0.8	21.2	150.9*	2.8	104.0	175.0*	136.8*	111.6*
CC(C)Cc1nnc(NC(=O)CSc2nc(=O)cc(N)n2-c2ccccc2)s1	1.08	1	-3.8	98.7	-7.5	16.0	.	.	.
CCOc1cccc(-c2nc3cc(C)ccc3o2)c1	1.76	0.3	68.2*	151.9*	15.4	63.7	159.5*	122.1	128.5*
Fc1cccc(C2CCCCN2Cc2nc(C3CC3)no2)c1 (stereo unspecified)	1.04	1.1	-5.4	101.9	14.5	3.2	.	.	.
O=C(NCCSc1ccccc1)c1ccc(Br)cc1	10.1*	0.7	31.6	157.2*	.	179.5*	205.5*	116.1	111.5*
O=C(COC(=O)Cc1ccc(S(=O)(=O)N2CCOCC2)s1)NCCc1ccccc1	1.31	1.1	-5.0	105.9	.	1.5	.	.	.
COc1ccc(C)cc1S(=O)(=O)Nc1ccc2c(c1)OCO2	1.24	1	-1.8	96.6	1.6	8.4	.	.	.
COc1ccc(/C(C)=N/NC(=O)C(NC(=O)c2ccccc2)c2n[nH]c(=O)c3ccccc23)c(OC)c1 (stereo unspecified)	.	.	.	.	16.8	.	.	.	.
COc1cccc(C(=O)NCc2ccco2)c1OC	.	.	.	.	7.3	.	.	.	.
